Series [1] has as its target T1, Alpha-mannosidase (Canavalia ensiformis) (UniProt C0HJB3).
T1 sequence (whole entry): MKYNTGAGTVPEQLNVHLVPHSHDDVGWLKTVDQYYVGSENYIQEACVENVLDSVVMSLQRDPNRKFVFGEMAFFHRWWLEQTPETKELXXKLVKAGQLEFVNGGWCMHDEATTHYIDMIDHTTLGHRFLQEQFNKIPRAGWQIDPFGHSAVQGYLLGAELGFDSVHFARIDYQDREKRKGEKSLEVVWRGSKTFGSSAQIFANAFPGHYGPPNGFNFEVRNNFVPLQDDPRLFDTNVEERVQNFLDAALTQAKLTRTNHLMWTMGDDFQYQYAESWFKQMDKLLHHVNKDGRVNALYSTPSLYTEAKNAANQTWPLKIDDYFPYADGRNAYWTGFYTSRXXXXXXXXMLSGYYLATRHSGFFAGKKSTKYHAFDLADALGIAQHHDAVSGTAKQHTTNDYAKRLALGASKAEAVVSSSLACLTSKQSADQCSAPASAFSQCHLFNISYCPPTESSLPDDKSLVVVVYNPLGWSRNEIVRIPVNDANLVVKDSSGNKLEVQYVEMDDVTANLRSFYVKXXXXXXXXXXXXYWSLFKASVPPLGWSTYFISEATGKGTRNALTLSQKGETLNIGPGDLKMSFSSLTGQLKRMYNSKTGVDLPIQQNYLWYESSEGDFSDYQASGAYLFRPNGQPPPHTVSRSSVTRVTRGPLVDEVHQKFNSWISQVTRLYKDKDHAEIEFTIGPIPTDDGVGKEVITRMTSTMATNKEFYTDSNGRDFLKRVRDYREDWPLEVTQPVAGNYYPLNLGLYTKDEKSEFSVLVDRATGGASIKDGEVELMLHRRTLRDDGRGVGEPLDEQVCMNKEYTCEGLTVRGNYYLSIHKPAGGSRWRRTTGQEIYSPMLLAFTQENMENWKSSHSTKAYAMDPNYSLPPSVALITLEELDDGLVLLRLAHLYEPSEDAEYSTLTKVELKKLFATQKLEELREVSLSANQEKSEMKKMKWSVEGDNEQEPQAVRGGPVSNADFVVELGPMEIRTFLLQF
The experiment in a line: Inhibition of jack bean alpha-mannosidase at 1 mM using 10 mM p-nitrophenyl-alpha-D-mannopyranoside as substrate. Put shortly:
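Jack bean α-mannosidase (0.1 U/cm3) was preincubated with inhibitor for 1 h at 37 °C. Substrate was 10 mM p-nitrophenyl α-D-mannopyranoside in 100 mM citrate pH 4.5, reacted 10 min at 37 °C. The reaction was stopped with 200 mM borate pH 9.8 and absorbance read at 420 nm. Ki came from Lineweaver–Burk plots; average of five assays. NI means under 50% inhibition at 1 mM.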

Series [2] has as its target T2, Beta-galactosidase (Bos taurus) (UniProt Q58D55).
T2 sequence (whole entry): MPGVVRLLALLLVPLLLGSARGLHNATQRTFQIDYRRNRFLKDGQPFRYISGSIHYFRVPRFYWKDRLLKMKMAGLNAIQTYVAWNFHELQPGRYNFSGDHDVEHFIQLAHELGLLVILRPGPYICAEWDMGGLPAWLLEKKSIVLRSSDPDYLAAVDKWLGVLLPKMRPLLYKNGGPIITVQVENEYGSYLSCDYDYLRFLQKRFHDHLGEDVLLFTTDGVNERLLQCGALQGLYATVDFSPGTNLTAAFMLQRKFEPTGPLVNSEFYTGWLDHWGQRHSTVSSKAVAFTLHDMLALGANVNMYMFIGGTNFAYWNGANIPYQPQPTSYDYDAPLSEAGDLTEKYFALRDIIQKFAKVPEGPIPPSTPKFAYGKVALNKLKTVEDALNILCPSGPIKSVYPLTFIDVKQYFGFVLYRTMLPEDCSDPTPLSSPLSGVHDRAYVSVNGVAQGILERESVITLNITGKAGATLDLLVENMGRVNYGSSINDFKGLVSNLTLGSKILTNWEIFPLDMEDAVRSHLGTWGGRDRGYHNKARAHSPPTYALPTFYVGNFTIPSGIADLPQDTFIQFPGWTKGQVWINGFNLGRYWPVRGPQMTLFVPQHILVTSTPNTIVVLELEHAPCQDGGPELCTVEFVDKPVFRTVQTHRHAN
The experiment in a line: Inhibition of bovine liver beta-galactosidase at 1 mM using 10 mM p-nitrophenyl-beta-D-galactopyranoside as substrate. Put shortly: (§1)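 Galactosidase (0.1 U cm−3) was preincubated with compound 1 h at 37 °C. Reaction used 10 mM p-nitrophenyl-α- or β-D-galactopyranoside in 200 mM sodium acetate, 10 min at 37 °C, stopped with 200 mM borate pH 9.8. Read at 420 nm. NI means no 50% inhibition at 1 mM. Five assays averaged.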

The nature of series [3]: Inhibition of bovine liver beta-glucosidase using 10 mM p-nitrophenyl-[…]-D-glucopyranoside as substrate. Set-up: species or system Bos taurus.
The test system of series [4] is Splenocyte. Briefly: Immunostimulating activity in Swiss albino mouse Splenocytes assessed as increase in IL-6 secretion at 2.5 uM by ELISA in presence of 10 uM ConA relative to control. It is filed as functional. Put shortly:
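Splenocytes (2 × 10^6 cells/well) were stimulated with 10 μM Con A plus compound (2.5 or 5 μM). Supernatant IL-6 was measured by sandwich ELISA: sample 2 h at 37 °C, biotinylated antibody 1 h, streptavidin–HRP, then substrate in the dark. Absorbance was read at 550 nm with 450 nm correction against an IL-6 standard curve. Mean ± SEM, n = 5.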
A general note: ELISA stands for enzyme-linked immunosorbent assay.

Series [5] relates to Splenocyte. The experiment in a line: Immunostimulating activity in Swiss albino mouse Splenocytes assessed as ConA-induced cell proliferation > 5 uM after 72 hrs by MTT assay. It is filed as functional, cell-based. In general terms: Tetrazolium dyes change colour on reduction, which living cells bring about.
In series [6] the test system is Splenocyte. Briefly: Immunostimulating activity in Swiss albino mouse Splenocytes assessed as increase in ConA-induced IFN-gamma secretion at 2.5 uM by ELISA. It is filed as functional, cell-based. Put shortly: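 IFN-γ was measured by ELISA in supernatants of splenocytes (2 × 10^6 cells/well). Cells were unstimulated, stimulated with Con A (10 μM), or given Con A plus compound (2.5 or 5 μM) for 24 h. Mean ± SEM, n = 5.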

Series [7] in a line: Cytotoxicity against Swiss albino mouse Splenocytes assessed as cell proliferation at 0.5 to 5 uM after 72 hrs by MTT assay. It is filed as cell-based. As to conditions: splenocyte. A digest of the protocol:
(§2)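 Swiss albino mouse splenocytes (2 × 10^6 cells/well) were treated with Con A alone or with test samples at final 0.5, 1, 2.5 and 5 μM. Con A is given as final 10 μg/mL in methods and 10 μM in text. Cells were held 72 h at 37 °C, 5% CO2, in RPMI with 10% FCS, then read by MTT. Values are % of Con A-treated cells (100%), mean ± SEM, n = 5.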

Series [8] concerns Splenocyte. Briefly: Immunostimulating activity in Swiss albino mouse Splenocytes assessed as increase in ConA-induced cell proliferation upto 2.5 uM after 72 hrs by MTT assay. It is filed as functional, cell-based. A digest of the protocol: as §2
The subject of a further series is Oryza sativa. The experiment in a line: Inhibition of rice alpha-glucosidase at 1 mM using 10 mM p-nitrophenyl-alpha-D-glucopyranoside as substrate. Put shortly:
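Rice α-glucosidase (0.1 U cm−3) was preincubated with compound 1 h at 37 °C. Reaction used 10 mM p-nitrophenyl-α-D-glucopyranoside in 100 mM phosphate pH 6.8, 10 min at 37 °C, stopped with 0.1 M Na2CO3. p-Nitrophenol was read at 420 nm. NI means no 50% inhibition at 1 mM. Ki came from Lineweaver–Burk plots. Average of five assays.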

Series [9] deals with Splenocyte. Briefly: Immunostimulating activity in Swiss albino mouse Splenocytes assessed as decrease in ConA-induced IL-4 secretion at 2.5 uM by ELISA. It is filed as functional. Put shortly:
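Supernatants came from Con A-stimulated splenocytes (2 × 10^6 cells/well) with compound at 2.5 or 5 μM. They were spun 2000g for 5 min and stored at −70 °C. IL-4 was measured by ELISA: sample 2 h at 37 °C, then peroxidase conjugate 1 h, substrate developed in the dark. Absorbance was read at 550 nm with 450 nm correction and quantified from an IL-4 standard curve. n = 5.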

The next series deals with Aspergillus niger. Briefly: Inhibition of aspergillus niger alpha-galactosidase at 1 mM using 10 mM p-nitrophenyl-alpha-D-galactopyranoside as substrate. A digest of the protocol:
as §1

Series [10] in a line: Immunostimulating activity in Swiss albino mouse Splenocytes assessed as increase in ConA-induced cell proliferation at 5 uM after 72 hrs by MTT assay. It is filed as functional, Splenocyte. Put shortly: as §2
The target in the next series is T3, Beta-galactosidase (Bos taurus, UniProt Q58D55).
T3 sequence (Q58D55 whole entry): T2 sequence (whole entry)
The experiment in a line: Inhibition of bovine liver beta-galactosidase using 10 mM p-nitrophenyl-beta-D-galactopyranoside as substrate. A digest of the protocol: (§3)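 Enzyme (0.1 U/cm3; A. niger α-galactosidase or bovine liver β-galactosidase) was preincubated with inhibitor for 1 h at 37 °C. Substrate was 10 mM p-nitrophenyl α- or β-D-galactopyranoside in 200 mM sodium acetate, reacted 10 min at 37 °C. The reaction was stopped with 200 mM borate pH 9.8 and released p-nitrophenol read at 420 nm. Ki came from Lineweaver–Burk plots; values are the average of five assays.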

The nature of series [11]: Immunostimulating activity in Swiss albino mouse Splenocytes assessed as increase in ConA-induced cell proliferation at 0.5 uM after 72 hrs by MTT assay. It is filed as functional, Splenocyte. A digest of the protocol:
as §2

For another series, the target named is T4, Alpha-mannosidase (Canavalia ensiformis, UniProt C0HJB3).
T4 sequence (C0HJB3 whole entry): T1 sequence (whole entry)
The experiment in a line: Inhibition of jack bean alpha-mannosidase using 10 mM p-nitrophenyl-alpha-D-mannopyranoside as substrate. A digest of the protocol:
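Jack bean α-mannosidase (0.1 U cm−3) was preincubated with compound 1 h at 37 °C. Reaction used 10 mM p-nitrophenyl-α-D-mannopyranoside in 100 mM citrate pH 4.5, 10 min at 37 °C, stopped with 200 mM borate pH 9.8. Read at 420 nm. IC50 and Ki were determined, Ki from Lineweaver–Burk double-reciprocal plots. Mean of five assays.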

A short description of series [12]: Inhibition of aspergillus niger alpha-galactosidase using 10 mM p-nitrophenyl-alpha-D-galactopyranoside as substrate. Put shortly: as §3
Series [13] is described as follows: Immunostimulating activity in Swiss albino mouse Splenocytes assessed as increase in ConA-induced cell proliferation at 2.5 uM after 72 hrs by MTT assay. It is filed as functional, Splenocyte. Put shortly:
as §2

Series [14] is described as follows: Immunostimulating activity in Swiss albino mouse Splenocytes assessed as increase in ConA-induced cell proliferation at 1 uM after 72 hrs by MTT assay. It is filed as functional, Splenocyte. A digest of the protocol:
as §2

Series [15] in a line: Inhibition of rice alpha-glucosidase using 10 mM p-nitrophenyl-alpha-D-glucopyranoside as substrate. Set-up: species or system Oryza sativa. Put shortly:
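Rice α-glucosidase (0.1 U cm−3) was preincubated with compound 1 h at 37 °C. Reaction used 10 mM p-nitrophenyl-α-D-glucopyranoside in 100 mM phosphate pH 6.8, 10 min at 37 °C, stopped with 0.1 M Na2CO3. p-Nitrophenol was read at 420 nm. Ki came from Lineweaver–Burk plots. Average of five assays.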

One may read the inhibition as the change of the read-out against control, counted positive when it falls. One may read the IC50 as the concentration needed to halve the response being measured. Usually Ki stands for the equilibrium dissociation constant of an inhibitor or competing ligand from its target. Read a low Ki as a stronger hold on the target.

Calls of active or inactive are those of the source. No cut-off for these calls is given here.

As for `O=C1CC[C@@]2(COCc3ccccc3)[C@@H](O)[C@H](O)[C@H](O)CN12`, the inhibition (in series [1]; in [2]; in the series on Oryza sativa; with Aspergillus niger) was under 50% each time. In series [3], the IC50 was 342 µM. For the same compound, the affinity in series [3], expressed as Ki, was 113 µM. The “fold change (FC)” value with Splenocyte [4] worked out at 4.9. For the same compound, the result in the series on Splenocyte [5] was inactive. Further, the outcome in the series with Splenocyte [6] and in the series with Splenocyte [8] was Active. Besides, the Activity entry in series [7] is given as “Non-toxic”. Moreover, the inhibition at 2.5 µM in the series on Splenocyte [9] was 40%.

`O=C1CC[C@]2(CO)[C@@H](O)[C@H](O)[C@@H](O)CN12`: the Activity was 103% in [10]; 13% in series [11]; “Non-toxic” in series [7]; 130% in series [13]; 80% in series [14]. In addition, the IC50 was determined as 22 µM in series [3], 0.8 µM against Beta-galactosidase, 0.056 µM against Alpha-mannosidase and 0.42 µM in series [12]. The Ki is 11 µM in series [3], 0.2 µM at Beta-galactosidase, 0.035 µM on Alpha-mannosidase and 0.33 µM in [12]. In addition, the “fold change (FC)” value in the series on Splenocyte [4] is listed as 12.1. In addition, the outcome with Splenocyte [5] was inactive. Moreover, the outcome in the series with Splenocyte [6] and in the series with Splenocyte [8] was Active. For the same compound, the inhibition with Oryza sativa was under 50%. In addition, in the series with Splenocyte [9], the inhibition at 2.5 µM is 57%.

For `OCCN1C[C@H](O)[C@@H](O)[C@H](O)[C@H]1CO` [MIGLITOL], the inhibition (in [1]; in the series on Aspergillus niger) was under 50% in each case. Moreover, the IC50 turned out to be 342 µM in series [3], 200 µM at Beta-galactosidase and 0.1 µM in [15]. Further, the inhibition constant (Ki) in [3] is 32 µM; on Beta-galactosidase it was 100 µM; in series [15], 0.06 µM.

These data come from ChEMBL document CHEMBL3621047, “Quaternary Indolizidine and Indolizidone Iminosugars as Potential Immunostimulating and Glycosidase Inhibitory Agents: Synthesis, Conformational Analysis, Biological Activity, and Molecular Docking Study” (J Med Chem, 2015).
